# Laboratory results taken from ChEMBL document CHEMBL4689842, “EUbOPEN Chemogenomics Library wave 1” (2021).
# Tested on: HEK-293T
# Test: Multiplex assay against HEK293T;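 on Population Tubulin-Different-Phenotype (%): share of the cells with healthy nuclei that show this phenotype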
# Format: toxicity, cell-based
# Details: human
# Summary of the method: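 Compound was added to live cells that had been stained at seeding with Hoechst33342, BioTracker Green Microtubule Cytoskeleton Dye, MitoTracker Red and Annexin V Alexa Fluor 680, and imaging followed on a CQ1 microscope at 37°C and 5% CO2. CellPathfinder machine-learning gating divided cells into Hoechst high-intensity objects or normal cells, normal cells into healthy, pyknosed or fragmented nuclei, and pyknosed cells into mitotic or apoptotic. Tubulin, mitochondrial-mass and membrane-permeability phenotypes are per cents of healthy-nucleus cells.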
# [1] = 12 h, 1 µM, compound concentration 1 uM, replicate 1
# [2] = 12 h, 1 µM, compound concentration 1 uM, replicate 2
# [3] = 12 h, 10 µM, compound concentration 10 uM, replicate 1
# [4] = 12 h, 10 µM, compound concentration 10 uM, replicate 2
# [5] = 24 h, 1 µM, compound concentration 1 uM, replicate 1
# [6] = 24 h, 1 µM, compound concentration 1 uM, replicate 2
# [7] = 24 h, 10 µM, compound concentration 10 uM, replicate 1
# [8] = 24 h, 10 µM, compound concentration 10 uM, replicate 2
# [9] = 48 h, 1 µM, compound concentration 1 uM, replicate 1
# [10] = 48 h, 1 µM, compound concentration 1 uM, replicate 2
# [11] = 48 h, 10 µM, compound concentration 10 uM, replicate 1
# [12] = 48 h, 10 µM, compound concentration 10 uM, replicate 2
compound,measurement,setting,value
Cl.O=C(O)c1cc(-c2ccc(C3CCNCC3)cc2)c2ccc(-c3ccc(C(F)(F)F)cc3)cc2c1,Population Apoptotic (%),[1],43%
same,Population Fragmented Nuclei (%),[1],17%
same,Population Healthy Nuclei (%),[1],21%
same,Population Hoechst High Intensity Objects (%),[1],19%
same,Population Membrane Permeable-Phenotype (%),[1],0%
same,Population Mitochondria Different-Phenotype (%),[1],76%
same,Population Mitotic Cells (%),[1],56%
same,Population Normal (%),[1],80%
same,Population Pyknosed Nuclei (%),[1],61%
same,Population Tubulin-Different-Phenotype (%),[1],36%
same,Total Cell Count,[1],147
same,Population Apoptotic (%),[2],6%
same,Population Fragmented Nuclei (%),[2],8%
same,Population Healthy Nuclei (%),[2],38%
same,Population Hoechst High Intensity Objects (%),[2],6%
same,Population Membrane Permeable-Phenotype (%),[2],7%
same,Population Mitochondria Different-Phenotype (%),[2],9%
same,Population Mitotic Cells (%),[2],93%
same,Population Normal (%),[2],93%
same,Population Pyknosed Nuclei (%),[2],52%
same,Population Tubulin-Different-Phenotype (%),[2],4%
same,Total Cell Count,[2],178
same,Population Apoptotic (%),[3],62%
same,Population Fragmented Nuclei (%),[3],16%
same,Population Healthy Nuclei (%),[3],20%
same,Population Hoechst High Intensity Objects (%),[3],10%
same,Population Membrane Permeable-Phenotype (%),[3],3%
same,Population Mitochondria Different-Phenotype (%),[3],80%
same,Population Mitotic Cells (%),[3],37%
same,Population Normal (%),[3],89%
same,Population Pyknosed Nuclei (%),[3],62%
same,Population Tubulin-Different-Phenotype (%),[3],49%
same,Total Cell Count,[3],305
same,Population Apoptotic (%),[4],64%
same,Population Fragmented Nuclei (%),[4],8%
same,Population Healthy Nuclei (%),[4],16%
same,Population Hoechst High Intensity Objects (%),[4],16%
same,Population Membrane Permeable-Phenotype (%),[4],20%
same,Population Mitochondria Different-Phenotype (%),[4],66%
same,Population Mitotic Cells (%),[4],35%
same,Population Normal (%),[4],83%
same,Population Pyknosed Nuclei (%),[4],75%
same,Population Tubulin-Different-Phenotype (%),[4],66%
same,Total Cell Count,[4],111
same,Population Apoptotic (%),[5],43%
same,Population Fragmented Nuclei (%),[5],14%
same,Population Healthy Nuclei (%),[5],33%
same,Population Hoechst High Intensity Objects (%),[5],22%
same,Population Membrane Permeable-Phenotype (%),[5],2%
same,Population Mitochondria Different-Phenotype (%),[5],59%
same,Population Mitotic Cells (%),[5],56%
same,Population Normal (%),[5],77%
same,Population Pyknosed Nuclei (%),[5],51%
same,Population Tubulin-Different-Phenotype (%),[5],28%
same,Total Cell Count,[5],160
same,Population Apoptotic (%),[6],9%
same,Population Fragmented Nuclei (%),[6],8%
same,Population Healthy Nuclei (%),[6],72%
same,Population Hoechst High Intensity Objects (%),[6],4%
same,Population Membrane Permeable-Phenotype (%),[6],4%
same,Population Mitochondria Different-Phenotype (%),[6],11%
same,Population Mitotic Cells (%),[6],90%
same,Population Normal (%),[6],95%
same,Population Pyknosed Nuclei (%),[6],19%
same,Population Tubulin-Different-Phenotype (%),[6],9%
same,Total Cell Count,[6],236
same,Population Apoptotic (%),[7],66%
same,Population Fragmented Nuclei (%),[7],20%
same,Population Healthy Nuclei (%),[7],18%
same,Population Hoechst High Intensity Objects (%),[7],16%
same,Population Membrane Permeable-Phenotype (%),[7],4%
same,Population Mitochondria Different-Phenotype (%),[7],78%
same,Population Mitotic Cells (%),[7],34%
same,Population Normal (%),[7],83%
same,Population Pyknosed Nuclei (%),[7],60%
same,Population Tubulin-Different-Phenotype (%),[7],57%
same,Total Cell Count,[7],297
same,Population Apoptotic (%),[8],60%
same,Population Fragmented Nuclei (%),[8],11%
same,Population Healthy Nuclei (%),[8],16%
same,Population Hoechst High Intensity Objects (%),[8],28%
same,Population Membrane Permeable-Phenotype (%),[8],0%
same,Population Mitochondria Different-Phenotype (%),[8],61%
same,Population Mitotic Cells (%),[8],39%
same,Population Normal (%),[8],71%
same,Population Pyknosed Nuclei (%),[8],72%
same,Population Tubulin-Different-Phenotype (%),[8],76%
same,Total Cell Count,[8],112
same,Population Apoptotic (%),[9],38%
same,Population Fragmented Nuclei (%),[9],25%
same,Population Healthy Nuclei (%),[9],27%
same,Population Hoechst High Intensity Objects (%),[9],21%
same,Population Membrane Permeable-Phenotype (%),[9],2%
same,Population Mitochondria Different-Phenotype (%),[9],25%
same,Population Mitotic Cells (%),[9],61%
same,Population Normal (%),[9],78%
same,Population Pyknosed Nuclei (%),[9],47%
same,Population Tubulin-Different-Phenotype (%),[9],19%
same,Total Cell Count,[9],166
same,Population Apoptotic (%),[10],8%
same,Population Fragmented Nuclei (%),[10],4%
same,Population Healthy Nuclei (%),[10],82%
same,Population Hoechst High Intensity Objects (%),[10],2%
same,Population Membrane Permeable-Phenotype (%),[10],4%
same,Population Mitochondria Different-Phenotype (%),[10],1%
same,Population Mitotic Cells (%),[10],92%
same,Population Normal (%),[10],97%
same,Population Pyknosed Nuclei (%),[10],13%
same,Population Tubulin-Different-Phenotype (%),[10],9%
same,Total Cell Count,[10],390
same,Population Apoptotic (%),[11],60%
same,Population Fragmented Nuclei (%),[11],34%
same,Population Healthy Nuclei (%),[11],7%
same,Population Hoechst High Intensity Objects (%),[11],21%
same,Population Membrane Permeable-Phenotype (%),[11],0%
same,Population Mitochondria Different-Phenotype (%),[11],89%
same,Population Mitotic Cells (%),[11],39%
same,Population Normal (%),[11],78%
same,Population Pyknosed Nuclei (%),[11],58%
same,Population Tubulin-Different-Phenotype (%),[11],78%
same,Total Cell Count,[11],314
same,Population Apoptotic (%),[12],40%
same,Population Fragmented Nuclei (%),[12],13%
same,Population Healthy Nuclei (%),[12],23%
same,Population Hoechst High Intensity Objects (%),[12],27%
same,Population Membrane Permeable-Phenotype (%),[12],20%
same,Population Mitochondria Different-Phenotype (%),[12],30%
same,Population Mitotic Cells (%),[12],59%
same,Population Normal (%),[12],72%
same,Population Pyknosed Nuclei (%),[12],62%
same,Population Tubulin-Different-Phenotype (%),[12],95%
same,Total Cell Count,[12],119
